Measured values of several laboratories.
Protocols differ between the studies behind these lines.
Target: Mitogen-activated protein kinase 12 (MAPK12, Homo sapiens, UniProt P53778)
One construct used (P53778 1-367): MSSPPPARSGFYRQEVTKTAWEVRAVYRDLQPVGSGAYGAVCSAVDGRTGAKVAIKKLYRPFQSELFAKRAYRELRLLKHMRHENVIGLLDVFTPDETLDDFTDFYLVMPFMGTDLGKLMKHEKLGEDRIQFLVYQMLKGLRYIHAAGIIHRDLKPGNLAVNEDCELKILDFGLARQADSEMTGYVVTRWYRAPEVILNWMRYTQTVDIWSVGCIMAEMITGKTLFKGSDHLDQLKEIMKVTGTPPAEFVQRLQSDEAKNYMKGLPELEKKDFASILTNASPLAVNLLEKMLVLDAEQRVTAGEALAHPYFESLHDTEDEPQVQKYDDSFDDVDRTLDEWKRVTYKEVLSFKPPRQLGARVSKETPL

Cc1ccc(Nc2nccc(N(C)c3ccc4c(C)n(C)nc4c3)n2)cc1S(N)(=O)=O
inhibition (enzyme activity, inhibitor; 0.3 µM): -5%

O=C1NC(=O)c2cc(Nc3ccc(F)cc3)c(Nc3ccc(F)cc3)cc21
remaining signal (cell-free assay; 0.5 µM): 93.6%

CN1CCN(c2cnc3c(C4CCN(C(=O)c5ccc(OC(F)(F)F)cc5N)CC4)ncnc3c2)CC1
remaining binding (cell-free assay, competition with immobilised ligand; 1 µM): 83%

O=C1Nc2ccc(Cl)cc2C1=Cc1cc(Cl)c(O)c(Cl)c1
remaining signal (cell-free assay; 0.5 µM): 90.5%

Cc1sc(C(=O)NC2COC2)cc1-n1cc(NC(=O)Nc2c(F)cccc2Cl)cn1
remaining activity (enzyme activity, inhibitor; 10 µM): 90.5%

Nc1nc(NC2CCCCC2)sc1C(=O)c1ccccc1
remaining activity (enzyme activity, inhibitor; 10 µM): 71%

Cn1nc(C(F)(F)F)cc1-c1cnc(N2CCc3cc(S(=O)(=O)Nc4c(F)cc(Cl)cc4F)cc(N4CCCC4=O)c32)nc1
remaining binding (cell-free assay, competition with immobilised ligand; 1 µM): 83%

COc1cc(Cl)c(C(=O)N[C@@H](CN[C@H]2CC[C@@H](N)CC2)Cc2ccc(C#N)cc2)cc1-c1ccc(CN[C@H](C)c2ccc(C)cc2)o1
remaining activity (enzyme activity, inhibitor; 1 µM): 109%

CCCOc1ccc(OC)c(F)c1C(=O)c1ccc(C(=O)N[C@@H]2CNC[C@H]2NC(=O)c2ccc3[nH]ncc3c2)cc1
remaining activity (enzyme activity, inhibitor; 10 µM): 97%

CS(=O)(=O)c1cc(C2(NC(=O)c3cncc4c3cnn4-c3ccc(F)cc3)CC2)ccn1
remaining binding (cell-free assay, competition with immobilised ligand; 1 µM): 100%

CCN(CC)CCNC(=O)c1c(C)[nH]c(/C=C2\C(=O)Nc3ccc(F)cc32)c1C
inhibition (enzyme activity, inhibitor; 0.3 µM): -10%

COc1cc(Nc2cnc(C#N)c(O[C@H](C)CN(C)C)n2)ncc1-c1cnn(C)c1
remaining activity (enzyme activity, inhibitor, radiometric; 1 µM): 89%

NS(=O)(=O)c1cc(NC(=O)Cc2ccccc2)ccc1Oc1cccc(Cl)c1
remaining binding (cell-free assay, competition with immobilised ligand; 1 µM): 100%

CC/C(=N\NC(=O)NCc1cccc(O)c1)c1ccc(O)c(C)c1O
inhibition (enzyme activity, inhibitor; 0.1 µM): -1.6%

Cc1ccc(NC(=O)c2ccc(C)c(C(F)(F)F)c2)cc1C#Cc1nn(C2CCC(O)CC2)c2ncnc(N)c12 (stereo not shown)
remaining signal (cell-free assay; 10 µM): 68%

O=C(NC[C@@H]1[C@H]2CN(C(=O)OCc3cc(C(F)(F)F)cc(C(F)(F)F)c3)C[C@@H]12)c1ccc2[nH]nnc2c1
remaining binding (cell-free assay, competition with immobilised ligand; 1 µM): 100%

FC(F)c1nc2ccccc2n1-c1nc(N2CCOCC2)nc(N2CCOCC2)n1
remaining activity (enzyme activity, inhibitor; 10 µM): 92%

COc1cc2ncnc(Nc3ccc(Oc4ccccc4)cc3C)c2cc1OC
inhibition (enzyme activity, inhibitor; 1 µM): 4%

CNC(=O)Nc1ccc2c(c1)CC[C@@]21OC(=O)N(CC(=O)N(Cc2ccc(F)cc2)[C@@H](C)C(F)(F)F)C1=O
remaining binding (cell-free assay, competition with immobilised ligand; 1 µM): 63%
